High-throughput results as filed in PubChem.
Rows were chosen to be rich in hits. Some 0.58% of all compounds tested hit in one or more screens of this group.
PDI inh – blocks human protein disulfide isomerase activity. P07237. PDI insulin aggregation turbidity, A650, 90 min. inhibition, % at 10 µM. 350,000 tested, 0.052% active. AID 588391;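 active = mean inhibition across replicates of 30% or more, whatever share of single replicates reach that level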
Target sequence (P07237 whole entry, looked up): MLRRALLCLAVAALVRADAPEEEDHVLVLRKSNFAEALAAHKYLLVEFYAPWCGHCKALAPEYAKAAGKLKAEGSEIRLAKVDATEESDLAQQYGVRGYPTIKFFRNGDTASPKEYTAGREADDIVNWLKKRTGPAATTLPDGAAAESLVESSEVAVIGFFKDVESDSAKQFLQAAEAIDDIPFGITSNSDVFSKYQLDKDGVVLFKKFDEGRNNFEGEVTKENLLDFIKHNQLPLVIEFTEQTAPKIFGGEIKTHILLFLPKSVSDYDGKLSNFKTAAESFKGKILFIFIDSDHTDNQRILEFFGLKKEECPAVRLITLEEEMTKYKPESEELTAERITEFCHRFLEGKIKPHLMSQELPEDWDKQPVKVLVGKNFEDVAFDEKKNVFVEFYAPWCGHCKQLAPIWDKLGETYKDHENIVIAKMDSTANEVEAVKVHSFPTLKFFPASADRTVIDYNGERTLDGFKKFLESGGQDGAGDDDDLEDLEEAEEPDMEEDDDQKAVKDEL
PvdQ inh – blocks Pseudomonas aeruginosa PvdQ acylase activity; purified PvdQ acylase, fluorescence plate reader; inhibition, % at 10 µM; 340,000 tested, 0.063% active; in the data active = inhibition above about 30%, passing the limit was not always enough;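 also: 0% = vehicle neutral wells and 100% = reference inhibitor wells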
PglD DTNB – inhibitors of Campylobacter jejuni PglD acetyltransferase. purified PglD enzyme, DTNB colorimetric CoA detection. 360,000 tested, 0.098% active. inhibition, % at 12.5 µM; in the data active = inhibition above about 16%, passing the limit was not always enough
ERp5 block – inhibitors of human ERp5 | Q15084 | ERp5 insulin aggregation, absorbance 650 nm, 90 min | inhibition, % at 9.99 µM | 350,000 tested, 0.05% active;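 active = mean replicate inhibition above about 25%, with every replicate also reaching it, limit read from the data, passing the limit was not always enough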
Cneo AK release – Cryptococcus neoformans lysis via adenylate kinase release | 360,000 tested, 0.2% active | C. neoformans lysis, adenylate kinase release luminescence, 4 h; normalised: neutral wells 0, clomiphene wells 100 | AID 651654 | lysis activity, % at 15 µM;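 active = mean lysis activity across replicates of at least 80%, whatever share of replicates individually reach that level; inactive = mean lysis activity below 80%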
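Assay system: Cryptococcus neoformans yeast cells / Dosing: single-point compound dose / Timing: 4 h at 37 °C static, read 1 h later / Measured by: luminescence of released adenylate kinase using an AK detection reagent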
miR122 inh – inhibitors of miR-122 in Huh7 cells | activation (reporter increase), % at 12.5 µM | Huh7 miR-122 Renilla luciferase sensor, 48 h; neutral wells = 0, positive control = 100 | AID 602342 | 340,000 tested, 0.3% active;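 active = mean replicate activation score at least 90 and every replicate individually at or above 90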;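 also: higher luciferase means less miR-122 activity so hits act as miR-122 inhibitors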
* marks the source's active call; other numbers are inactive results; ? = inconclusive; / = not tested or not shown; ! = not confirmed by another sample; [ ] = remark or other dose.

SMILES	PDI inh	PvdQ inh	PglD DTNB	ERp5 block	Cneo AK release	miR122 inh
Cc1ccc(O)c(NC(=O)c2cccc(S(=O)(=O)N3CCCCC3)c2)c1	-3.0	-13.9	3.0	/	0.4	112.9*
CCCC#Cc1ccc2c(c1)O[C@H](CN(C)C(=O)c1cnccn1)[C@@H](C)CN([C@@H](C)CO)S2(=O)=O	/	/	-2.2	-2.8	1.5	31.6[16.7 µM]
O=c1oc(-c2ccc(F)cc2)nc2ccsc12	2.8	70.2*	-3.7	/	0.5	-7.7
C[C@H](CO)N1C[C@H](C)[C@H](CN(C)Cc2cccc(F)c2)Oc2ncc(Br)cc2C1=O	0.8	/	4.3	82.4*!	0.5	16.3
C[C@@H]1CN([C@H](C)CO)C(=O)c2cccc(NC(=O)Nc3ccc4c(c3)OCO4)c2O[C@H]1CN(C)Cc1ccc(Oc2ccccc2)cc1	/	/	8.3	32.3*	2.7	-3.7[16.7 µM]
CCOc1ccccc1Nc1ncnc2ccc(Br)cc12	5.1	-10.3	/	-1.3	/	/
CC(=O)NCCc1nc(-c2ccc(Cl)cc2)no1	-2.8	-12.5	-2.7	10.4	0.8	1.6
CCOC(=O)c1ccc(N2Cc3ccccc3C2=NC(=O)c2ccncc2)cc1	10.5	?	/	2.2	/	/
Cc1ccc(S(=O)(=O)N(C)C[C@@H]2Oc3ccc(NC(=O)Nc4ccc5c(c4)OCO5)cc3CC(=O)N([C@@H](C)CO)C[C@@H]2C)cc1	/	/	-0.4	11.9	-2.0	113.4*[16.7 µM]
COCC(=O)Nc1ccc2c(c1)C(=O)N(C)C[C@@H](OC)[C@@H](C)CN(C(=O)C1CCCC1)[C@H](C)CO2	/	/	0.6	-1.0	50.7	4.0[16.7 µM]
COC(=O)c1cc(/C=C/c2ccccc2)[nH]n1	-4.1	0.3	6.6	3.0	-1.0	-1.5
O=C1Nc2ccc(S(=O)(=O)NCC3CCCO3)c3cccc1c23 (configuration not stated)	1.7	4.7	/	0.3	/	/
COc1ccc(S(=O)(=O)Nc2ccc(C)c(S(=O)(=O)N3CCOCC3)c2)cc1[N+](=O)[O-]	-2.4	5.6	-2.2	2.0	-1.0	98.2*
O=C(C[C@@H]1CC[C@H](NC(=O)Nc2ccccc2)[C@@H](CO)O1)NCc1cccc(F)c1	/	/	3.0	-1.9	-3.5	/
O=C(C[C@@H]1C[C@H]2c3cc(NS(=O)(=O)c4ccc(F)cc4)ccc3O[C@H]2[C@@H](CO)O1)NCc1ccccc1	/	/	-0.1	4.8	-0.9	3.8[16.7 µM]
COc1ccc2c3c([nH]c2c1)[C@H](CO)N(C(=O)NC(C)C)CC31CCN(C(=O)c2ccccn2)CC1	/	/	/	-1.8	/	/
O=C(Nc1cccc(C(=O)O)c1)/C(=C/c1ccc([N+](=O)[O-])cc1)NC(=O)c1ccccc1	0.0	4.1	0.5	7.6	0.0	/
C[C@H]1CN([C@@H](C)CO)S(=O)(=O)c2ccc(C#Cc3ccccn3)cc2O[C@@H]1CN(C)Cc1ccccc1	/	/	0.9	-2.3	107.0*	8.0[16.7 µM]
COc1ccc(OC)c(S(=O)(=O)Nc2cc3c4c(c2)CCN4C(=O)CC3)c1	-10.6	-10.6	-1.1	1.5	2.1	142.8*
CC(C)C(=O)Nc1ccc2c(c1)C(=O)N(C)[C@H]1CC[C@H](CC(=O)Nc3cccc(F)c3)O[C@@H]1CO2	/	/	-1.3	-2.7	-2.2	-35.0[16.7 µM]
C[C@@H]1CN([C@H](C)CO)C(=O)c2cc(Br)cnc2O[C@H]1CN(C)S(=O)(=O)c1ccc(F)cc1	/	/	-4.1	-2.8	56.4	12.6[16.7 µM]
CCOC(=O)NC(=S)Nc1ccc(C(C)(C)C)cc1	-2.7	-10.3	-3.7	-2.1	172.8*	-5.9
Cc1ccc(S(=O)(=O)N/N=C/c2ccc(OCC(=O)Nc3ccccc3Cl)cc2)cc1	4.2	-2.3	0.6	8.4	1.1	219.5*
Cc1cc(S(=O)(=O)NCCc2ccccc2)c(C)s1	-2.7	-2.3	3.5	/	1.8	226.0*
N#CCn1c(C2CCCCC2)nc2ccccc2c1=O	-4.1	35.1*	4.5	/	11.3	1.2
CN1C(=O)N[C@@H]2c3ccccc3O[C@@]1(C)[C@@H]2COC(=O)c1ccccc1	/	/	0.8	-0.1	95.9*	/
C[C@@H]1CN([C@H](C)CO)C(=O)c2cc(NC(=O)C3CC3)ccc2O[C@@H]1CN(C)CC1CCCCC1	/	/	0.7	11.4	6.7	-4.2[16.7 µM]
CCOCc1nnc(NS(C)(=O)=O)s1	-4.7	-2.0	-7.7	/	-0.3	268.5*
Cc1ccc(C(=O)NCCSC2CCCCC2)cc1S(=O)(=O)Nc1ccccc1	-6.2	-7.7	/	14.8	/	99.5*
